From ChEMBL document CHEMBL1154614, “Synthesis and evaluation of stable bidentate transition metal complexes of 1-(chloromethyl)-5-hydroxy-3-(5,6,7-trimethoxyindol-2-ylcarbonyl)-2,3-dihydro-1H-pyrrolo[3,2-f]quinoline (seco-6-azaCBI-TMI) as hypoxia selective cytotoxins” (J Med Chem, 2009)
pIC50: −log10 of the molar value.

Assays:
[1] = Solubility in alpha-MEM in presence of FCS; assay type: physicochemical; conditions: alpha-MEM with FCS
CHO-AA8 = assay: Cytotoxicity against hamster AA8 cells after 4 hrs under aerobic conditions; assay type: cell-based; conditions: Cricetulus griseus, CHO-AA8, 4 h
Procedure, shortened: (§1)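 Attached log-phase cells exposed to compound for 4 h under aerobic conditions; compounds formulated in DMSO, final DMSO <1%. IC50 = concentration giving 50% inhibition of cell proliferation. Mean ± SEM of >2 determinations.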

UV4 = assay: Cytotoxicity against hamster UV4 cells after 4 hrs under aerobic conditions; assay type: cell-based; conditions: Cricetulus griseus, UV4, 4 h; procedure, shortened: as §1
[2] = Cytotoxicity against mouse EMT6V cells after 4 hrs under aerobic conditions; assay type: functional, cell-based; procedure, shortened: as §1
SK-OV-3 [3] = assay: Cytotoxicity against human SKOV3 cells after 4 hrs under aerobic conditions; assay type: functional, cell-based; conditions: SK-OV-3, 4 h; procedure, shortened: as §1
SK-OV-3 [4] = assay: Hypoxic cytotoxicity ratio, ratio of IC50 for human SKOV3 cells under aerobic condition to IC50 for human SKOV3 cells after 4 hrs under hypoxic condition; assay type: functional
Procedure, shortened: (§2)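 Attached log-phase cells given 4 h compound exposure in parallel under oxic and hypoxic conditions; compounds in DMSO, final DMSO <1%. IC50 for inhibition of cell proliferation. Ratio = aerobic IC50/hypoxic IC50, calculated within each experiment.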

A549 [5] = assay: Cytotoxicity against human A549 cells after 4 hrs under aerobic conditions; assay type: functional, cell-based; conditions: A549, 4 h; procedure, shortened: as §1
A549 [6] = assay: Hypoxic cytotoxicity ratio, ratio of IC50 for human A549 cells under aerobic condition to IC50 for human A549 cells after 4 hrs under hypoxic condition; assay type: functional; procedure, shortened: as §2

Structure (SMILES)	solubility [1] [µM]	pIC50 (CHO-AA8)	pIC50 (UV4)	pIC50 [2]	pIC50 (SK-OV-3 [3])	Ratio IC50 (SK-OV-3 [4])	pIC50 (A549 [5])	Ratio IC50 (A549 [6])
CN(C)CCOc1ccc2[nH]c(C(=O)N3CC(CCl)c4c3cc(O)c3ncccc43)cc2c1 (stereo not given)	32	8.36	8.77	9.13	8.16	0.56	8.89	1.11
COc1ccc(/C=C/C(=O)N2CC(CCl)c3c2cc(O)c2ncccc32)cc1 (stereo not given)	40	–	–	–	9.54	–	10.05	–
COc1ccc(/C=C/C(=O)N2CC(CCl)c3c2cc(O)c2ncccc32)cc1O (stereo not given)	110	–	–	–	9.77	–	9.74	–
COc1cc2cc(C(=O)N3C[C@@H](CCl)c4c3cc(O)c3ncccc43)[nH]c2c(OC)c1OC	–	10.15	10.40	10.52	9.96	–	10.40	–
CN(C)CCOc1ccc(/C=C/C(=O)N2CC(CCl)c3c2cc(O)c2ncccc32)cc1 (stereo not given)	860	8.59	9.14	9.24	8.72	0.65	9.04	0.86
COc1ccc2[nH]c(C(=O)N3CC(CCl)c4c3cc(O)c3ncccc43)cc2c1 (stereo not given)	110	–	–	–	9.57	0.91	10.10	1.51
COc1cc2cc(C(=O)N3C[C@H](CCl)c4c3cc(O)c3ncccc43)[nH]c2c(OC)c1OC	–	7.66	8.34	8.14	8.07	–	8.06	–
COc1cc2cc(C(=O)N3CC(CCl)c4c3cc(O)c3ncccc43)[nH]c2c(OC)c1OC (racemic)	30	9.85	10.15	10.30	9.59	0.69	10.22	0.76
